Series [1] can be described thus: folding enthalpy; higher = less favourable; fluorescence melt of hairpins on a sequencing array, two-state fit. The following applies: sodium 0.088 M. An outline of the steps:
(§1)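 Two-state fits, bootstrapped, provided melting temperature and folding enthalpy from Cy3 fluorescence normalised to pre-quench Cy3 and to control constructs. Library hairpins with annealed Cy3 and quencher oligos were imaged on a sequenced MiSeq flow cell in 50 mM Na-HEPES pH 8.0, 25 mM NaCl, at 2.5 °C intervals up to 60 °C. Four replicates were combined with inverse-variance weighting. A 9.35 °C upward shift was applied to fitted temperatures to match UV melts.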

A short description of series [2]: melting temperature; fluorescence melt of hairpins on a sequencing array, two-state fit, raised by 9.35 °C to match UV melts. The following applies: sodium 0.088 M. An outline of the steps:
as §1

Take GCAAAGGGAAACCTTTGC (((((((....))))))): the folding enthalpy in series [1] was -45.1 kcal/mol. Further, the Tm in series [2] amounted to 64.1 °C.

Turning to GCAAATCCGAAAGGATGC (((..(((....)))))), the folding enthalpy in series [1] is -17.5 kcal/mol. Further, the Tm in series [2] was found to be 47.8 °C.

As for GCAAATGCGAAAGCATGC (((..(((....)))))), in series [1], the folding enthalpy is -15 kcal/mol. The Tm in series [2] stood at 51.4 °C.

GCAAATGGAAACATCTGC (((.(((....))).))): the folding enthalpy in series [1] was -20.3 kcal/mol. In series [2], the Tm worked out at 33 °C.

GCAAATTCGAAAGAATGC (((..(((....)))))): the folding enthalpy in series [1] is -18.4 kcal/mol. Moreover, in series [2], the Tm turned out to be 35.8 °C.

GCAACAGGAAACTGCTGC (((.(((....))).))): the folding enthalpy in series [1] is -30.2 kcal/mol. The Tm in series [2] is 44.6 °C.

For the sequence GCAACATCGAAAGATTGC (((..(((....)))))), the folding enthalpy in series [1] was -19.8 kcal/mol. The Tm in series [2] came to 34.2 °C.

For GCAACCCGAAAGGGATGC (((.(((....))).))), the folding enthalpy in series [1] was -32.9 kcal/mol. Moreover, in series [2], the Tm turned out to be 63.5 °C.

For GCAACCCGAAAGGGCTGC (((.(((....))).))), in series [1], the folding enthalpy was -44.6 kcal/mol. In series [2], the Tm was found to be 60.6 °C.

Take GCAACCCGAAAGGGTGC (((.(((....)))))): the folding enthalpy in series [1] was -19.1 kcal/mol. Further, the Tm in series [2] turned out to be 64.1 °C.

Regarding GCAACCGAAAGGTCTTGC ((((((....)))..))), in series [1], the folding enthalpy is -16.5 kcal/mol. Also, the Tm in series [2] is 35.7 °C.

In the case of GCAACCGAAAGGTGCTGC ((((((....)))..))), the folding enthalpy in series [1] was -23.5 kcal/mol. Also, the Tm in series [2] was 57.1 °C.

In the case of GCAACCGAAAGGTTATGC ((((((....)))..))), the folding enthalpy in series [1] was -12.3 kcal/mol. Further, in series [2], the Tm came to 44.1 °C.

For GCAACCGAAAGGTTTGC ((((((....))).))), the folding enthalpy in series [1] was -23.6 kcal/mol. Further, in series [2], the Tm is 55.7 °C.

GCAACCGAAAGGTTTTGC ((((((....)))..))): the folding enthalpy in series [1] was -14.4 kcal/mol. In addition, the Tm in series [2] is 39.9 °C.

Consider GCAACGCGAAAGCACTGC (((..((....))..))), for which the folding enthalpy in series [1] was -11.4 kcal/mol. In addition, the Tm in series [2] was determined as 41.4 °C.

For the sequence GCAACGCGAAAGCCCTGC (((..((....))..))), the folding enthalpy in series [1] was -7.63 kcal/mol. In addition, the Tm in series [2] came to 23.8 °C.

Consider GCAACGCGAAAGCGAGGC ((..(((....)))..)), for which the folding enthalpy in series [1] was -13.5 kcal/mol. The Tm in series [2] came out at 59.9 °C.

On to GCAACGGGAAACCGTCGC ((.((((....)))).)), for which, in series [1], the folding enthalpy is -28.3 kcal/mol. In series [2], the Tm was determined as 49.4 °C.

For GCAACGGGAAACCGTTAC (.(((((....))))).), the folding enthalpy in series [1] was -13.3 kcal/mol. In addition, the Tm in series [2] was determined as 38.6 °C.

Consider GCAACTACGAAAGTATGC (((..(((....)))))), for which the folding enthalpy in series [1] was -16.5 kcal/mol. Also, the Tm in series [2] is 32.1 °C.

Regarding GCAACTGGAAACAGCTGC (((.(((....))).))), the folding enthalpy in series [1] is -35.8 kcal/mol. For the same sequence, the Tm in series [2] is 46.2 °C.

In the case of GCAAGACGAAAGTCCTGC (((.(((....))).))), the folding enthalpy in series [1] was -26.4 kcal/mol. Moreover, in series [2], the Tm is 48.7 °C.

Turning to GCAAGAGAAATCTTGC ((((((....)))))), the folding enthalpy in series [1] is -38.3 kcal/mol. In series [2], the Tm stood at 52.8 °C.

On to GCAAGCCCGAAAGGGTGC (((..(((....)))))), for which, in series [1], the folding enthalpy is -14.4 kcal/mol. Moreover, the Tm in series [2] worked out at 47.2 °C.

For the sequence GCAAGCGAAAGCTGGTGC ((((((....)))..))), the folding enthalpy in series [1] was -20.9 kcal/mol. Besides, the Tm in series [2] worked out at 47.6 °C.

As for GCAAGCGAAAGCTGTTGC ((((((....)))..))), in series [1], the folding enthalpy is -15.7 kcal/mol. In addition, the Tm in series [2] was found to be 45.9 °C.

In the case of GCAAGCGAAAGCTTTTGC ((((((....)))..))), the folding enthalpy in series [1] is -12.8 kcal/mol. Besides, the Tm in series [2] came out at 42.2 °C.

Consider GCAAGGACGAAAGTCTGC (((..(((....)))))), for which, in series [1], the folding enthalpy was -17.5 kcal/mol. Besides, the Tm in series [2] is 44.6 °C.

For the sequence GCAAGGCGAAAGCGTAGC ((.(.((....)).).)), in series [1], the folding enthalpy is -11.6 kcal/mol. For the same sequence, the Tm in series [2] is 40.5 °C.

With GCAAGGCGAAAGCTATGC (((..((....))..))), the folding enthalpy in series [1] is -20.8 kcal/mol. Also, the Tm in series [2] is 42.4 °C.

Turning to GCAAGGCGAAAGCTTTGC ((((.((....)).)))), the folding enthalpy in series [1] is -39 kcal/mol. The Tm in series [2] amounted to 63.9 °C.

For the sequence GCAAGTCCGAAAGGATGC (((..(((....)))))), the folding enthalpy in series [1] was -16.1 kcal/mol. Besides, the Tm in series [2] was 37.7 °C.

For the sequence GCAAGTGGAAACACCTGC (((.(((....))).))), the folding enthalpy in series [1] was -25.3 kcal/mol. Also, the Tm in series [2] came out at 40.5 °C.

As for GCAATCCGAAAGGATGC (((.(((....)))))), the folding enthalpy in series [1] is -26 kcal/mol. For the same sequence, the Tm in series [2] was found to be 56.4 °C.

Take GCAATCGAAAGATTCTGC ((((((....)))..))): the folding enthalpy in series [1] was -16 kcal/mol. In addition, the Tm in series [2] is 33.7 °C.

As to GCAATCGAAAGATTGTGC ((((((....)))..))), in series [1], the folding enthalpy was -27.1 kcal/mol. The Tm in series [2] was 51.1 °C.

With GCAATCGCGAAAGCGTGC (((..(((....)))))), the folding enthalpy in series [1] is -12.5 kcal/mol. In series [2], the Tm is 44 °C.

In the case of GCAATCGGAAACAATTGC (((((.(....).))))), the folding enthalpy in series [1] was -27.9 kcal/mol. The Tm in series [2] came out at 38 °C.

GCAATCGGAAACGACTGC (((.(((....))).))): in series [1], the folding enthalpy is -28.9 kcal/mol. In series [2], the Tm worked out at 45.1 °C.

Consider GCAATCTCGAAAGAGTGC (((..(((....)))))), for which, in series [1], the folding enthalpy was -24.5 kcal/mol. Further, in series [2], the Tm came to 43.2 °C.

Turning to GCAATGCGAAAGCACCGC ((..(((....)))..)), in series [1], the folding enthalpy was -9.88 kcal/mol. Moreover, in series [2], the Tm was determined as 33 °C.

Take GCAATGCGAAAGCCCTGC (((..((....))..))): the folding enthalpy in series [1] is -10.3 kcal/mol. Besides, in series [2], the Tm amounted to 28.4 °C.

As to GCAATGCGAAAGCCTCGC ((.(.((....)).).)), in series [1], the folding enthalpy is -10.9 kcal/mol. In addition, the Tm in series [2] turned out to be 31.5 °C.

With GCAATGCGAAAGCGCTGC (((..((....))..))), in series [1], the folding enthalpy is -20 kcal/mol. Moreover, in series [2], the Tm amounted to 49.2 °C.

Consider GCAATGCGAAAGCTATGC (((..((....))..))), for which the folding enthalpy in series [1] is -20.4 kcal/mol. The Tm in series [2] worked out at 50.6 °C.

GCAATGCGAAAGCTTCGC ((.(.((....)).).)): the folding enthalpy in series [1] was -11.9 kcal/mol. In addition, the Tm in series [2] is 44 °C.

In the case of GCAATGCGAAAGCTTGGC ((.(.((....)).).)), the folding enthalpy in series [1] was -19.1 kcal/mol. For the same sequence, the Tm in series [2] is 40.6 °C.

For GCAATGTCGAAAGACTGC (((..(((....)))))), in series [1], the folding enthalpy was -20.3 kcal/mol. Further, the Tm in series [2] was found to be 44.9 °C.

In the case of GCAATTCGAAAGAAATGC (((.(((....))).))), in series [1], the folding enthalpy was -36.8 kcal/mol. Further, the Tm in series [2] was found to be 46.1 °C.

GCAATTCGAAAGAATGC (((.(((....)))))): the folding enthalpy in series [1] was -29.3 kcal/mol. The Tm in series [2] came out at 48.1 °C.

On to GCACAACGAAAGTTATGC (((.(((....))).))), for which the folding enthalpy in series [1] was -34.9 kcal/mol. In addition, the Tm in series [2] turned out to be 44.5 °C.

For the sequence GCACAACGAAAGTTCTGC (((.(((....))).))), the folding enthalpy in series [1] was -26.1 kcal/mol. Moreover, in series [2], the Tm worked out at 36.8 °C.

Turning to GCACAAGCGAAAGCTTGC (((..(((....)))))), in series [1], the folding enthalpy was -7.33 kcal/mol. Also, the Tm in series [2] is 37.8 °C.

Source of the values: the array DNA melting data of Ke et al. (doi:10.1101/2024.01.08.574731).
